Experimental data reported in ChEMBL document CHEMBL1129319, “Design and synthesis of new linear and cyclic bradykinin antagonists” (J Med Chem, 1996).
Activity calls are given as the source filed them. No cut-off for these calls is given here. Numbered stars: 1 amine (or outer) side, 2 acyl side, 3 side chain; on linkers, the order of the positions; unused ones are H or OH. Square brackets hold non-standard residues; d marks the D form. Peptide text beside a SMILES is read from it. * marks the point of attachment. ξ: configuration not given here. X1 = NC(N)=NCCC[C@@H](NC(=O)[C@H](Cc1ccccc1)NC(=O)N1CCC[C@H]1C(=O)[C@H](CO)N*)C(=O)O; Pentanoyl(5-guanidino) = NC(N)=NCCCCC(=O)*; Butanoyl(4-guanidino) = N=C(N)NCCCC(=O)*; Oic(3aξ,7aξ) = O=C(O)[C@@H]1CC2CCCCC2N1; NH(CH2)9CO = O=C(CCCCCCCCCN[*:1])[*:2]; Tic = O=C(O)[C@@H]1Cc2ccccc2CN1; 2Thi = N[C@@H](Cc1cccs1)C(=O)O; X2 = N=C(N)NCCCCCC(=O)*; GABA = NCCCC(=O)O

Experiments:
B2 bradykinin receptor = target: T1, B2 bradykinin receptor (Oryctolagus cuniculus, UniProt Q28642); experiment: In vitro antagonistic activity against kinin-induced rabbit jugular vein contraction.; type: functional; details: for Kb: read-out: pA2 (converted)
T1 sequence (Q28642 whole entry): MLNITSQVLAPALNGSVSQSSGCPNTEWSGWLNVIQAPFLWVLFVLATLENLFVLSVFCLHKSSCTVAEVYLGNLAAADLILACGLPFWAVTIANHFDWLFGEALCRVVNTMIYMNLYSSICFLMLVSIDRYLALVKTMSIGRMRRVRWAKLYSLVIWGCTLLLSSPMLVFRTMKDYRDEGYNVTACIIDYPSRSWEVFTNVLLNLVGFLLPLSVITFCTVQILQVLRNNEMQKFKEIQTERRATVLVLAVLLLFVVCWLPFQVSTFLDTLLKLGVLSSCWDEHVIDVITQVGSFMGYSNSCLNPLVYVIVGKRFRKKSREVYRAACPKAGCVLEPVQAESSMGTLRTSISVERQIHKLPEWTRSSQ
Summary of the method: (§1)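 Rabbit jugular vein rings (B2 tissue), reference KCl 60 mM contraction then 45 min rest; antagonist, usually 10-7, 10^-6 and 10^-5 M, incubated 45 min before cumulative bradykinin; one curve per ring; pA2 by Tallarida's method with Schild slope constrained to unity, or pKB from EC50 ratio when activity appeared only at 10^-5 M.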

[1] = target: T2, B2 bradykinin receptor (Homo sapiens) (UniProt P30411); experiment: Antagonistic activity against bradykinin B2 receptor as human umbilical vein contraction; type: functional, tissue-based
T2 sequence (whole entry): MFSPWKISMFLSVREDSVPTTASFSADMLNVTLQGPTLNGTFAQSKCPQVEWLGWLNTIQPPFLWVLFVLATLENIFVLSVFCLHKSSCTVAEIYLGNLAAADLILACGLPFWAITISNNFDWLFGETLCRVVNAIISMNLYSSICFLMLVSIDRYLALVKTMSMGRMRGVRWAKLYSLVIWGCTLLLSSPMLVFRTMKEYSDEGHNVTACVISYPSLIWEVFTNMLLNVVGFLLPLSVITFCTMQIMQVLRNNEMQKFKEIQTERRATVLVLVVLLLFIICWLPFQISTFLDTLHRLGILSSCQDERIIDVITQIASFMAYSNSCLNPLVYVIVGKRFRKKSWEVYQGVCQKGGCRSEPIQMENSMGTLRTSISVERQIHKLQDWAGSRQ
Summary of the method: (§2)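 Endothelium-denuded human umbilical vein rings in Krebs (37 °C, 95% O2/5% CO2, pH 7.40), 2-4 g load, pretreated with indomethacin 5 × 10^-6 M and L-nitroarginine 10^-4 M; antagonist incubated 45 min before a single cumulative bradykinin curve per ring; isometric contraction as % of KCl (60 mM) reference; pKB from KB = [Ant]/(concentration ratio − 1).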

[2] = target: T3, B2 bradykinin receptor (Oryctolagus cuniculus) (UniProt Q28642); experiment: In vitro antagonistic activity against kinin-induced rabbit jugular vein contraction by bradykinin B2 receptor; in = inactive at 10e-5M.; type: functional; summary of the method: as §1
T3 sequence (whole entry): T1 sequence (Q28642 whole entry)

[3] = target: T3, B2 bradykinin receptor (Oryctolagus cuniculus); experiment: In vitro antagonistic activity against kinin-induced rabbit jugular vein contraction by bradykinin B2 receptor; in = inactive at 10e-5M; type: functional; summary of the method: as §1
[4] = target: T2, B2 bradykinin receptor (Homo sapiens); experiment: Antagonistic activity against bradykinin B2 receptor as human umbilical vein contraction; in = inactive at 10e-5M; type: functional, tissue-based; summary of the method: as §2

Row | Structure (SMILES) | Kb (B2 bradykinin receptor) | other results
1 | C[C@@H]1NC(=O)CCCNC(=O)[C@H](CCCN=C(N)N)NC(=O)[C@@H]2CC3CCCCC3N2C(=O)[C@H]2Cc3ccccc3CN2C(=O)[C@H](CO)NC1=O (some centres undefined) | 309 nM | –
2 | NCCCC[C@@H]1NC(=O)[C@H](CCCN=C(N)N)NC(=O)[C@@H]2C[C@@H]3CCCC[C@@H]3N2C(=O)[C@H]2Cc3ccccc3CN2C(=O)[C@H](Cc2cccs2)NC1=O | – | pA2 (B2 bradykinin receptor): 6.84
3 | N=C(N)NCCC[C@@H]1NC(=O)[C@H](CCCNC(=N)N)NC(=O)[C@@H]2CC3CCCCC3N2C(=O)[C@H]2Cc3ccccc3CN2C(=O)[C@H](Cc2cccs2)NC1=O (some centres undefined) | 75.9 nM | –
4 | N=C(N)NCCC[C@@H]1NC(=O)[C@@H]2CC3CCCCC3N2C(=O)[C@H]2Cc3ccccc3CN2C(=O)[C@H](Cc2ccccc2)NC(=O)CNC1=O (some centres undefined) | 117 nM | pKb [1]: 5.13
5 | N=C(N)NCCC[C@@H]1NC(=O)[C@@H]2CC3CCCCC3N2C(=O)[C@H]2Cc3ccccc3CN2C(=O)[C@H](CO)NC(=O)[C@@H]2Cc3ccccc3CN2C(=O)CCCNC1=O (some centres undefined) | 437 nM | –
6 | C[C@@H]1NC(=O)[C@H](Cc2cccs2)NC(=O)CCCNC(=O)[C@H](CCCN=C(N)N)NC(=O)[C@@H]2CC3CCCCC3N2C(=O)[C@H]2Cc3ccccc3CN2C1=O (some centres undefined) | 63.1 nM | –
7 | N=C(N)NCCCCC(=O)N[C@@H](Cc1cccs1)C(=O)N1Cc2ccccc2C[C@H]1C(=O)N1C2CCCCC2C[C@H]1C(=O)N[C@@H](CCCNC(=N)N)C(=O)O (some centres undefined) ({Pentanoyl(5-guanidino)}-[2Thi][Tic][Oic(3aξ,7aξ)]R-OH) | 3020 nM | –
8 | NC(N)=NCCC[C@H](NC(=O)[C@@H]1CC2CCCCC2N1C(=O)[C@@H]1Cc2ccccc2CN1C(=O)[C@H](CO)NC(=O)[C@@H](N)Cc1ccccc1)C(=O)O (some centres undefined) (H-FS[Tic][Oic(3aξ,7aξ)]R-OH) | 912 nM | –
9 | NCC(=O)N[C@@H](Cc1cccs1)C(=O)N1Cc2ccccc2C[C@H]1C(=O)N1C2CCCCC2C[C@H]1C(=O)N[C@@H](CCCN=C(N)N)C(=O)O (some centres undefined) (H-G[2Thi][Tic][Oic(3aξ,7aξ)]R-OH) | – | pA2 [2]: inactive; pKb [1]: 4.79
10 | NCCCCCCCCCC(=O)N[C@@H](Cc1cccs1)C(=O)N1Cc2ccccc2C[C@H]1C(=O)N1C2CCCCC2C[C@H]1C(=O)N[C@@H](CCCN=C(N)N)C(=O)O (some centres undefined) ({NH(CH2)9CO}-[2Thi][Tic][Oic(3aξ,7aξ)]R-OH) | 468 nM | –
11 | NC(N)=NCCC[C@H](NC(=O)[C@@H](Cc1ccccc1)NC(=O)[C@@H](N)CCCN=C(N)N)C(=O)N1CCC[C@H]1C(=O)N1CCC[C@H]1C(=O)NCC(=O)N[C@@H](Cc1ccccc1)C(=O)N[C@@H](CO)C(=O)[C@@H]1CCCN1C(=O)N[C@@H](Cc1ccccc1)C(=O)N[C@H](CCCN=C(N)N)C(=O)O (H-R[dF]RPPGF-X1) | – | pKb [1]: 5.16
12 | NC(N)=NCCC[C@H](NC(=O)[C@@H]1CC2CCCCC2N1C(=O)[C@@H]1Cc2ccccc2CN1C(=O)[C@H](Cc1cccs1)NC(=O)[C@@H](N)CCCN=C(N)N)C(=O)O (some centres undefined) (H-R[2Thi][Tic][Oic(3aξ,7aξ)]R-OH) | 794 nM | –
13 | N=C(N)NCCC[C@H](NC(=O)[C@@H]1CC2CCCCC2N1C(=O)[C@@H]1Cc2ccccc2CN1C(=O)[C@H](CO)NC(=O)[C@@H]1Cc2ccccc2CN1)C(=O)O (some centres undefined) (H-[Tic]S[Tic][Oic(3aξ,7aξ)]R-OH) | – | pA2 [3]: inactive
14 | NCCCC(=O)N[C@@H](Cc1cccs1)C(=O)N1Cc2ccccc2C[C@H]1C(=O)N1C2CCCCC2C[C@H]1C(=O)N[C@@H](CCCN=C(N)N)C(=O)O (some centres undefined) (H-[GABA][2Thi][Tic][Oic(3aξ,7aξ)]R-OH) | 251 nM | pKb [4]: inactive
15 | C[C@@H]1NC(=O)[C@@H](Cc2ccccc2)NC(=O)CCCNC(=O)[C@H](CCCN=C(N)N)NC(=O)[C@@H]2CC3CCCCC3N2C(=O)[C@H]2Cc3ccccc3CN2C1=O (some centres undefined) | – | pA2 [2]: inactive
16 | N=C(N)NCCC[C@@H]1NC(=O)[C@@H]2CC3CCCCC3N2C(=O)[C@H]2Cc3ccccc3CN2C(=O)[C@H](CO)NC(=O)[C@H](Cc2cccs2)NC(=O)CCCNC1=O (some centres undefined) | 45.7 nM | –
17 | NC(N)=NCCC[C@H](NC(=O)[C@@H]1CC2CCCCC2N1C(=O)[C@@H]1Cc2ccccc2CN1C(=O)[C@H](CO)NC(=O)[C@@H](N)Cc1cccs1)C(=O)O (some centres undefined) (H-[2Thi]S[Tic][Oic(3aξ,7aξ)]R-OH) | – | pA2 [3]: inactive
18 | NCC(=O)N[C@@H](Cc1ccccc1)C(=O)N1Cc2ccccc2C[C@H]1C(=O)N1C2CCCCC2C[C@H]1C(=O)N[C@@H](CCCN=C(N)N)C(=O)O (some centres undefined) (H-GF[Tic][Oic(3aξ,7aξ)]R-OH) | 851 nM | pKb [4]: inactive
19 | N=C(N)NCCCC(=O)N[C@@H](Cc1cccs1)C(=O)N1Cc2ccccc2C[C@H]1C(=O)N1C2CCCCC2C[C@H]1C(=O)N[C@@H](CCCNC(=N)N)C(=O)O (some centres undefined) ({Butanoyl(4-guanidino)}-[2Thi][Tic][Oic(3aξ,7aξ)]R-OH) | – | pA2 [2]: inactive
20 | N=C(N)NCCC[C@@H]1NC(=O)[C@@H]2CC3CCCCC3N2C(=O)[C@H]2Cc3ccccc3CN2C(=O)[C@H](Cc2cccs2)NC(=O)CCCNC1=O (some centres undefined) | 324 nM | pKb [4]: inactive

Now from value to compound, other results behind:

Row | Kb (B2 bradykinin receptor) | Structure (SMILES) | other results
21 | 219 nM | CN1CC(=O)N[C@@H](Cc2cccs2)C(=O)N2Cc3ccccc3C[C@@H]2C(=O)N2C3CCCCC3C[C@H]2C(=O)N[C@@H](CCCN=C(N)N)C1=O (some centres undefined) | –
22 | 490 nM | C[C@@H]1NC(=O)[C@H](Cc2c[nH]c3ccccc23)NC(=O)CCCNC(=O)[C@H](CCCN=C(N)N)NC(=O)[C@@H]2CC3CCCCC3N2C(=O)[C@H]2Cc3ccccc3CN2C1=O (some centres undefined) | –
23 | 363 nM | NCCCC(=O)N[C@@H](Cc1ccccc1)C(=O)N1Cc2ccccc2C[C@H]1C(=O)N1C2CCCCC2C[C@H]1C(=O)N[C@@H](CCCN=C(N)N)C(=O)O (some centres undefined) (H-[GABA]F[Tic][Oic(3aξ,7aξ)]R-OH) | –
24 | 240 nM | C[C@@H]1NC(=O)CNC(=O)[C@H](CCCN=C(N)N)NC(=O)[C@@H]2CC3CCCCC3N2C(=O)[C@H]2Cc3ccccc3CN2C1=O (some centres undefined) | –
25 | 75.9 nM | NC(N)=NCCC[C@@H]1NC(=O)[C@@H]2CC3CCCCC3N2C(=O)[C@H]2Cc3ccccc3CN2C(=O)[C@H](CO)NC(=O)[C@H](Cc2cccs2)NC(=O)CCNC1=O (some centres undefined) | –
26 | 40.7 nM | N=C(N)NCCC[C@@H]1NC(=O)[C@@H]2CC3CCCCC3N2C(=O)[C@H]2Cc3ccccc3CN2C(=O)[C@H](Cc2cccs2)NC(=O)CNC1=O (some centres undefined) | pKb [1]: 4.93
27 | 537 nM | N=C(N)NCCC[C@@H]1NC(=O)[C@@H]2CC3CCCCC3N2C(=O)[C@H]2Cc3ccccc3CN2C(=O)[C@H](CO)NC(=O)[C@H](c2ccccc2)NC(=O)CCCNC1=O (some centres undefined) | –
28 | 3390 nM | N=C(N)NCCCCCC(=O)N[C@@H](Cc1cccs1)C(=O)N1Cc2ccccc2C[C@H]1C(=O)N1C2CCCCC2C[C@H]1C(=O)N[C@@H](CCCNC(=N)N)C(=O)O (some centres undefined) (X2-[2Thi][Tic][Oic(3aξ,7aξ)]R-OH) | –
